# Entries after “also recorded” stand apart in the source; their conditions may differ.
# Columns and labels:
# [1] = Solubility of the synthesized ligands; type: physicochemical; details: aqueous buffers (as printed for C751)
# WT and PAR3^−/− mice [2] = test: Mechanical paw withdrawal threshold; type: in vivo, mouse
# WT and PAR3^−/− mice [3] = test: Facial grimacing; type: in vivo, mouse; details: for facial grimacing, WT and PAR3^−/− / facial grimacing, PAR3^−/− and WT: male
# WT and PAR3^−/− mice [4] = type: in vivo, mouse
# Procedure, shortened: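 Eight-week-old male mice were primed by intraplantar injection and allowed to recover completely (14 d), then given 100 ng PGE2 into the same hind paw. Facial expressions were video-recorded with mice placed individually in 9×5×5 cm cubicles, using an adapted mouse grimace scale protocol. Scores were averaged per time point for each cohort, with 4 mice per genotype.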
# WT and PAR3^−/− mice [5] = type: in vivo, mouse; remark: listed apart in the source
# [6] = tested on: lamina IIo neurons in lumbar segments of mouse spinal cord
# WT and PAR3^−/− mice [7] = test: Thermal sensitivity; type: in vivo, mouse; details: C660, Hargreaves
# [8] = tested on: HEK293 cells not induced to express PAR3; test: RTCA; type: cell-based; details: varying concentrations of C660; Cell Index
# Procedure, shortened: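 Uninduced HEK293 Flp-In T-Rex cells were plated on poly-L-lysine E-plates in DMEM/F12 with 5% FBS, run alongside tetracycline-induced cells. Compound was added in quadruplicate at varying final concentrations once impedance stabilized (~6 h). Cell Index, calculated as (Zi−Z0)/15 Ω, was recorded every minute for 4 h, and peak changes after addition were taken.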
# Murine PAR3 = details: COS-7 cells transfected with murine PAR3; ref [47]; cited from earlier work
# human PAR3 [9] = target: T1, human PAR3 (Homo sapiens, UniProt O00254); details: COS-7 cells transfected with human PAR3; ref [30]; cited from earlier work
# T1 sequence (O00254 22-374): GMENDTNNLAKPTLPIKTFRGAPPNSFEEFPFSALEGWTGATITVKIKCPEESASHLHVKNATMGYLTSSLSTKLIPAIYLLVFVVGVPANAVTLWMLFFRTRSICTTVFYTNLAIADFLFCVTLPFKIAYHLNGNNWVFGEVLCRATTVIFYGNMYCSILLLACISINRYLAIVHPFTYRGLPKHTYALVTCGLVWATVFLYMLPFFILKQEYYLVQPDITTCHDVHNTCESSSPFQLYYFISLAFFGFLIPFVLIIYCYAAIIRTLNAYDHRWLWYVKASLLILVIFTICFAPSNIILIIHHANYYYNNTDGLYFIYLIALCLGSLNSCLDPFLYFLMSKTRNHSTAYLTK
# human PAR3 [10] = target: T1, human PAR3; test: RTCA; type: cell-based
# Procedure, shortened: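 HEK293 Flp-In T-Rex cells stably carrying human PAR3 were induced with tetracycline (0.3 or 1 μg/mL, 48 h), then plated on poly-L-lysine E-plates in DMEM/F12 with 5% FBS. At Cell Index stabilization (~6 h), compound was added in quadruplicate at varying final concentrations. CI was read every minute for 4 h. Peak CI changes were normalized to percent of the plate's peak response, and EC50 was fitted across multiple plates.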
# [11] = tested on: human smooth muscle cells; details: ref [6]; cited from earlier work
# rat astrocytes = details: ref [60]; cited from earlier work
# mouse lung fibroblasts = details: ref [35]; cited from earlier work
# [12] = tested on: human A-498 carcinoma cells; details: ref [35]; cited from earlier work
# [13] = 2AT 30 pmol, hind paw, n = 4/group
# [14] = primed with 2AT 30 pmol, i.pl, PGE2 100 ng after 14 d, n = 4/group
# [15] = primed with IL-6 0.1 ng, i.pl, PGE2 100 ng after 14 d, n = 4/group
# [16] = C660 30 pmol intraplantar, WT male mice, n = 4/group
# [17] = thrombin 10 units, i.pl, male, n = 4/group
# [18] = thrombin 10 units, i.pl, male, n = 4/group, listed as thrombin
# [19] = TFFLLR-NH2 100 μg, i.pl, male, n = 4/group
compound,measurement,setting,value
TFRGAPPNSFEEF-pego3-KLIPAIYLLVFVVGV-amide [Compound C751],solubility,[1],low solubility
"2-aminothiazo-4-yl-LIGRL-NH2 [Compound 2AT, reference compound]","mechanical hypersensitivity, WT and PAR3^−/−","WT and PAR3^−/− mice [2]; 2AT 30 pmol, hind paw, male, n = 4/group",significantly increased (A) mechanical hypersensitivity; also recorded: did not show any differences in acute responses in PAR3^−/− mice
same,"duration of mechanical hypersensitivity, WT and PAR3^−/−",WT and PAR3^−/− mice [2]; [13],up to 5 hours
same,"facial grimacing, WT and PAR3^−/−",WT and PAR3^−/− mice [3]; [13],significantly increased (A) mechanical hypersensitivity (B) and facial grimacing
same,"duration of facial grimacing, WT and PAR3^−/−",WT and PAR3^−/− mice [3]; [13],up to 5 hours
same,"facial grimacing after PGE2 (priming), WT and PAR3^−/−",WT and PAR3^−/− mice [4]; [14],increased in both groups
same,"duration of mechanical hyperalgesia after PGE2 (priming), WT","WT and PAR3^−/− mice [5]; primed with 2AT 30 pmol, i.pl, PGE2 100 ng after 14 d, WT",up to 24 hours
same,"mechanical hyperalgesia after PGE2 (priming), WT and PAR3^−/−",WT and PAR3^−/− mice [5]; [14],profound deficit in priming in the PAR3^−/− mice; also recorded: robust in the WT group only; also recorded: loss of hyperalgesic priming
same,"priming effect size (von Frey), WT vs PAR3^−/−","WT and PAR3^−/− mice [5]; primed with 2AT 30 pmol, i.pl, PGE2 100 ng after 14 d, unpaired t-test",significant genotype difference between WT and PAR3^−/− groups
IL-6: inflammatory cytokine interleukin 6,"hyperalgesic priming (facial grimacing), PAR3^−/− vs WT",WT and PAR3^−/− mice [4]; [15],not significantly affected by PGE2 treatment in comparison to WT mice; also recorded: hyperalgesic priming was diminished as measured by mechanical hypersensitivity and grimacing in PAR3^−/− mice
same,"hyperalgesic priming (paw withdrawal), PAR3^−/− vs WT",WT and PAR3^−/− mice [5]; [15],not significantly affected by PGE2 treatment in comparison to WT mice; also recorded: hyperalgesic priming was diminished as measured by mechanical hypersensitivity and grimacing in PAR3^−/− mice; also recorded: loss of hyperalgesic priming
"NC1=N[C@H](O)[C@H]2[C@H]3O[C@]4(O)O[C@@H]([C@@H](O)[C@@]2(N1)[C@@H]4O)[C@]3(O)CO [Tetrodotoxin (TTX), Tetrodotoxin, reference compound]",effect of TTX on C660-induced increase of synaptic event frequency,[6],did not influence the effect of C660 on the increased frequency of synaptic events
AYPGKF-NH2 [reference compound],"paw withdrawal threshold, WT and PAR3^−/−","WT and PAR3^−/− mice [2]; AYPGKF-NH2 100 μg, hind paw, male, n = 4/group",did not significantly change withdrawal thresholds and grimacing in WT while a transient effect was seen in PAR3^−/− mice; also recorded: did not change significantly in both WT and PAR3^−/− mice groups
same,"facial grimacing, PAR3^−/−, 1 hr","WT and PAR3^−/− mice [3]; AYPGKF-NH2 100 μg, i.pl, PAR3^−/−, 1 hr post-injection, n = 4/group",transiently increased
same,"facial grimacing, WT and PAR3^−/−","WT and PAR3^−/− mice [3]; AYPGKF-NH2 100 μg, i.pl, n = 4/group",did not significantly change withdrawal thresholds and grimacing in WT while a transient effect was seen in PAR3^−/− mice
carrageenan,"acute response, WT vs PAR3^−/−","WT and PAR3^−/− mice [2]; carrageenan, male mice (Supplementary Fig. S5A–B)",male WT and PAR3^−/− mice responded similarly to the inflammagen acutely
same,"acute response and hyperalgesic priming, female","WT and PAR3^−/− mice [5]; carrageenan, 8-week old female mice (Supplementary Fig. S6A–D)",loss of hyperalgesic priming occurred in both male and female mice
same,"hyperalgesic priming, PAR3^−/− vs WT, male","WT and PAR3^−/− mice [5]; primed with carrageenan, male mice (Supplementary Fig. S5C–D)",hyperalgesic priming was again reduced in the PAR3^−/− mice; also recorded: loss of hyperalgesic priming
TFRGAPPNSFEEF-pego3-Hdc [Compound C660],mEPSC amplitude,[6],no change in amplitude
same,mEPSC frequency,[6],increased the frequency of mEPSCs
same,"paw withdrawal threshold, PAR3^−/−","WT and PAR3^−/− mice [2]; C660 30 pmol intraplantar, PAR3^−/− male mice, n = 4/group",induces mechanical hypersensitivity and facial grimacing in WT but not PAR3^−/− mice; also recorded: significantly reduced paw withdrawal thresholds in the WT but not PAR3^−/− group; also recorded: little acute effect; also recorded: absent in PAR3 deficient mice
same,"duration of mechanical hypersensitivity, WT",WT and PAR3^−/− mice [2]; [16],up to 24 hrs
same,"paw withdrawal threshold, WT",WT and PAR3^−/− mice [2]; [16],induced mechanical hypersensitivity; also recorded: significantly reduced paw withdrawal thresholds; also recorded: prolonged mechanical hypersensitivity
same,heat sensitivity,WT and PAR3^−/− mice [7],did not note any changes in heat sensitivity in either strain of mice
same,"facial grimacing overall effect size, WT vs PAR3^−/−","WT and PAR3^−/− mice [3]; C660 30 pmol intraplantar, 24 hr period, n = 4/group",did not differ significantly between groups
same,"facial grimacing, PAR3^−/−","WT and PAR3^−/− mice [3]; C660 30 pmol intraplantar, PAR3^−/− mice",facial grimacing in WT but not PAR3^−/− mice; also recorded: little acute effect
same,"facial grimacing, WT",WT and PAR3^−/− mice [3]; [16],"transient increase in facial grimacing was observed with the WT cohort at the 1 hr time point; also recorded: noted in WT mice, although changes were transient"
same,"RTCA response, cells not induced to express PAR3",[8],did not show a response; also recorded: absent when PAR3 is not expressed
same,"affective (grimace) response to PGE2 after priming, WT vs PAR3^−/−","WT and PAR3^−/− mice [4]; primed with C660 30 pmol, PGE2 100 ng i.pl after 14 days",robust affective response in WT but not PAR3^−/− mice
same,"hyperalgesic priming (paw withdrawal), PAR3^−/−","WT and PAR3^−/− mice [5]; primed with C660 30 pmol, PGE2 100 ng i.pl after 14 days, PAR3^−/−, n = 4/group",partially attenuated in PAR3^−/− cohort; also recorded: greatly reduced
same,"hyperalgesic priming (paw withdrawal), WT","WT and PAR3^−/− mice [5]; primed with C660 30 pmol, PGE2 100 ng i.pl after 14 days, WT, n = 4/group",caused hyperalgesic priming in WT mice
Thrombin,"mechanical hypersensitivity, PAR3^−/− vs WT",WT and PAR3^−/− mice [2]; [17],"significantly greater in PAR3^−/− mice at 1, 3, and 5 hours post-injection"
same,"mechanical hypersensitivity, WT and PAR3^−/−",WT and PAR3^−/− mice [2]; [17],induced lasting mechanical hypersensitivity in both WT and PAR3^−/− mice
same,"mechanical hypersensitivity, PAR3^−/− vs WT",WT and PAR3^−/− mice [2]; [18],significantly more robust and prolonged in PAR3^−/− mice
same,"mechanical hypersensitivity, WT and PAR3^−/−",WT and PAR3^−/− mice [2]; [18],induced mechanical hypersensitivity in both WT and PAR3^−/−
same,"duration of facial grimacing, PAR3^−/−","WT and PAR3^−/− mice [3]; thrombin 10 units, i.pl, PAR3^−/−",up to 5 hours
same,"facial grimacing, PAR3^−/− and WT","WT and PAR3^−/− mice [3]; thrombin 10 units, i.pl, n = 4/group",significantly increased facial grimacing in PAR3^−/− but not WT mice
same,"signaling, murine PAR3",Murine PAR3,unable to signal on its own in response to thrombin
same,"phosphoinositide signaling, human PAR3",human PAR3 [9],able to trigger robust phosphoinositide signaling
TFRGAPPNSFEEF-pego3-KRRPAIYLLVFVVGV-amide [Compound C752],solubility,[1],improved
same,activity in RTCA,human PAR3 [10],not active
TFFLLR-NH2 [reference compound],"mechanical hypersensitivity, PAR3^−/− vs WT",WT and PAR3^−/− mice [2]; [19],"significantly more robust and prolonged in PAR3^−/− mice; also recorded: more marked in the latter group. Cumulatively, the genotypic differences throughout 48 hours post-injection were significant"
same,"mechanical withdrawal threshold, WT and PAR3^−/−",WT and PAR3^−/− mice [2]; [19],induced mechanical hypersensitivity in both WT and PAR3^−/−; also recorded: significantly reduced mechanical withdrawal thresholds in WT and PAR3^−/− mice
same,"duration of facial grimacing, PAR3^−/−","WT and PAR3^−/− mice [3]; TFFLLR-NH2 100 μg, i.pl, PAR3^−/−",up to 5 hours
same,"facial grimacing, PAR3^−/− and WT","WT and PAR3^−/− mice [3]; TFFLLR-NH2 100 μg, i.pl, n = 4/group",induced prolonged facial grimacing in PAR3^−/− but not WT mice
TFRGAP,Ca2+ response in human smooth muscle cells,[11],elicited a Ca^2+ response in rat astrocytes [60] and human smooth muscle cells
same,Ca2+ response in rat astrocytes,rat astrocytes,elicited a Ca^2+ response in rat astrocytes
same,"ERK activation, mouse lung fibroblasts",mouse lung fibroblasts,induced extracellular regulated kinase (ERK) activation via PAR1 rather than PAR3
same,"ERK activation, A-498 cells",[12],induced extracellular regulated kinase (ERK) activation via PAR1 rather than PAR3

# Source: publication PMC8197731 (The journal of pain, 2021)
